DTT redox prof – compounds producing H2O2 with reducing agent – biochemical, NIH compound library profiling, artefact control for MLSCN library redox annotation, primary screen | activation, % at 10 µM | DTT-dependent redox cycling H2O2, phenol red/HRP absorbance; 100% = 100 µM peroxide control, 0% = buffer | 200,000 tested, 0.03% active;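 active means activation of at least 50% relative to the plate's high and low controls in the primary single-dose screen; inactive means activation below 50%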;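 further: compound incubated with DTT at 0.8 mM final as the reducing agent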
G6PDH CS – counter-screen for G6PDH assay hits: L. mesenteroides G6PDH inhibition; 200,000 tested, 0.12% active; Purified L. mesenteroides G6PDH, diaphorase/resazurin coupled fluorescence, 45 min; inhibition, % at 5 µM
PfG6PD inh – PfG6PD (Plasmodium falciparum) enzyme inhibition; PfGluPho enzyme, NADPH resazurin-diaphorase fluorescence; inhibition, % at 20 µM; 350,000 tested, 0.78% active;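 active means inhibition reaching at least a set limit at 20 µM in the primary screen, cut at about 59% in these data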;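 further: 0% = DMSO wells with substrate and 100% = DMSO wells lacking glucose-6-phosphate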
Lmaj promast – Leishmania major promastigote growth inhibition; inhibition, % at 10 µM; 200,000 tested, 9% active; Leishmania major promastigotes, resazurin fluorescence viability;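 further: promastigotes grown with compound for 44 hours at 28 °C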
Diaph act CS – counter-screen for diaphorase-based assays: diaphorase activators and chemical reducers | 190,000 tested, 0.005% active | AID 1229 | Diaphorase/resazurin coupled assay, resorufin fluorescence, 16 min; active compounds read high; 1 = vehicle wells, 0 = NADH-free wells | activation factor at 20 µM;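 active means diaphorase activity raised at least twofold by the compound at 20 µM; inactive means activation factor below 2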
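Material: Clostridium kluyveri diaphorase, purified enzyme; Quantity: enzyme 0.07 U/mL final; Medium: HEPES pH 7.4 buffer with MgCl2 and Tween 20; Dosing: single compound dose of 20 µM, 1% DMSO final; Schedule: 16 min reaction at room temperature; Measured by: red resorufin fluorescence at 544/590 nm excitation/emission.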
Diaphorase inh – diaphorase inhibition or chemical oxidation counter-screen. diaphorase resazurin-to-resorufin fluorescence, NADH, 16 min; bacterial (C. kluyveri) enzyme, not human. inhibition, % at 20 µM. 190,000 tested, 0.69% active;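 active means primary screen inhibition at 20 µM above a set limit, cut at about 50% in these data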;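 further: plate controls were DMSO with full reaction for no effect and wells lacking NADH for full effect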
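material = Clostridium kluyveri diaphorase enzyme | amount = 0.14 U/mL diaphorase, enzyme working solution | schedule = incubation 16 min, room temperature | detection = fluorescence of resorufin formed from resazurin, Ex 544/Em 590 nm | benchmarks = positive control minus NADH, DMSO neutral control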
Active calls of the source: *; x = no result shown. Many of the other results were omitted from the sample, so hits are more common in it than they were. Unless noted, no stated cut-off is given here; in the data, active means inhibition above about 50%; inactive means the rest.

SMILES	DTT redox prof	G6PDH CS	PfG6PD inh	Lmaj promast	Diaph act CS	Diaphorase inh
CCOc1ccc2c(c1)C(N(CCN1CCOCC1)C(=S)Nc1ccccc1OC)CC(C)(C)O2 (centres undefined)	-0.7	3.1	2.3	58.5*	0.9	13.6
Cn1c(=O)c(S(=O)C2CCCCC2)c(O)c2ccccc21 (centres undefined)	x	x	-1.6	x	x	x
O=C(Cc1cccs1)NCCN1CCOCC1	-0.3	8.8	-3.8	50.5*	1.1	-6.4
COc1cc(N)c(C(=O)c2nccc3cc(OC)c(OC)cc23)cc1OC	x	x	-6.0	x	x	x
COc1ccc(N2CCN(CCCNC(=O)C3CCC(CNc4nc(=S)[nH]c5ccccc45)CC3)CC2)cc1 (centres undefined)	-0.9	4.8	9.0	86.1*	1	-4.6
Cc1ccccc1-n1c(SCC(=O)N2CCOCC2)nc(O)c(Cc2ccccc2)c1=O	x	x	-10.2	x	x	x
Cn1c(NCCCN2CCOCC2)nc2c1c(=O)n(Cc1ccc(Cl)cc1Cl)c(=O)n2C	-0.3	-2.8	0.9	90.1*	1	2.2
CCOC(=O)C1CCN(C(=S)Nc2cccc(C)c2C)CC1	-0.4	5.5	-4.2	-5.0	0.5	45.3
Cc1n[nH]c2ccc(Br)cc2c1=O	x	x	-19.7	x	x	x
COc1ccc(Nc2nc(-c3ccccc3)nc3ccccc23)cc1	x	x	29.7	x	x	x
Cc1cccc(/C=C/C(=O)c2ccc([N+](=O)[O-])o2)c1	x	x	47.9	x	x	x
CCCC(=O)OC1CCS(=O)(=O)c2sccc21 (centres undefined)	-1.1	0.4	-9.1	-1.2	0.9	13.4
CCOc1ccc(C(C(=O)NC2CCCC2)N(Cc2ccccc2)C(=O)c2nsc(Cl)c2Cl)cc1 (centres undefined)	1.7	-28.2	8.2	26.7	0.8	19.1
CC1(c2ccccn2)Nc2ccccc2-c2nc3ccccc3n21 (centres undefined)	0.0	6.3	21.6	52.9*	0.8	22.7
CN=c1scc(-c2ccco2)n1/N=C/c1ccc(O)c(O)c1	-0.4	23.9	13.1	16.1	0.5	50.8*
COC(C#CCCN(C)C)(c1ccccc1)c1ccccc1	0.6	1.7	-2.8	99.6*	0.8	16.9
CCOCCCNc1nc(=S)[nH]c2cc(OC)c(OC)cc12	1.8	2.5	25.2	66.9*	0.8	22.2
CN1CCN(S(=O)(=O)c2cccc(C(=O)N(C)CC(=O)Nc3ccc(Cl)c(Cl)c3)c2)CC1	x	x	-10.4	x	x	x
CCCc1nc(SCc2cccnc2)c2c(=O)n(C)c(=O)n(C)c2n1	0.1	-0.8	-6.3	83.9*	0.9	9.6
Cc1cc(NCc2ccccc2)n2ncc(-c3ccccc3)c2n1	x	x	37.8	x	x	x
COc1ccccc1N(C)S(=O)(=O)c1ccc(Cl)c(C(=O)OCc2c(C)noc2C)c1	-0.2	5.6	-11.5	53.1*	0.9	9.5
O=C(NNC(=O)C(c1ccccc1)c1ccccc1)c1ccccn1	-0.1	3.4	-7.0	98.8*	0.7	27.1
Cc1ccccc1-c1nn(-c2ccc(F)cc2F)cc1CNCCN(C)C	-1.3	12.9	2.7	74.2*	1.2	-20.1
COc1ccc(OCC(=O)NCCCN2CCOCC2)cc1	1.7	5.0	-18.4	15.8	0.9	13.1
CC(C)(C)C(=O)Nc1cc2c3c(c1)CCC(=O)N3CCC2	x	x	-4.1	x	x	x
SMILES	DTT redox prof	G6PDH CS	PfG6PD inh	Lmaj promast	Diaph act CS	Diaphorase inh
COC(=O)c1ccc(C(=O)OC)c(NC(=O)CSc2cccc[n+]2[O-])c1	2.5	-4.8	31.8	98.0*	1	-3.5
CC(C)(C)c1ccc(-c2nc(NCc3cccnc3)c3ccccc3n2)cc1	0.8	6.4	46.3	79.8*	0.9	7.1
COCC(=O)NNS(=O)(=O)c1ccccc1[N+](=O)[O-]	-0.4	-15.0	-14.7	54.2*	0.8	16.9
COCCCNc1nc2c(c(=O)n(Cc3ccc(Cl)cc3)c(=O)n2C)n1C	x	x	-14.9	x	x	x
CCN(CC(=O)Nc1ccc2c(c1)OCCO2)c1nc(-c2cccnc2)nc2ccccc12	1.9	3.1	-16.6	52.5*	0.9	14.2
COCC(C)n1c(C)cc(C(=O)COC(=O)c2ccc(N3CCCC3=O)cc2)c1C (centres undefined)	0.7	-1.9	2.4	68.5*	0.8	16.0
CN(CCc1ccccc1)C(=O)c1cccc(NC(=O)Cc2cccc(NC(=O)C3CCCN(C(=O)c4ccccc4)C3)c2)c1 (centres undefined)	x	x	-1.7	x	x	x
O=C(Nc1ccc(OCC(F)(F)C(F)F)c(C(F)(F)F)c1)c1ccccc1	1.7	x	57.2	1.6	x	x

High-throughput results (PubChem)
